Experimental data from ChEMBL document CHEMBL2062417, “Biotinylated quercetin as an intrinsic photoaffinity proteomics probe for the identification of quercetin target proteins” (Bioorg Med Chem, 2011).
Calls of active or inactive are those of the source. No cut-off for these calls is given here.

What was measured:
[1] = target: T1, Ubiquitin-like modifier-activating enzyme 1 (Homo sapiens) (UniProt P22314); experiment: Binding affinity to UBA1 in human Jurkat cells at 150 uM followed by UV irradiation for 30 mins with Wood's glass filtered medium pressure mercury arc light prior to cell lysis measured after denaturing wash by LC-MS/MS based pull down assay
T1 sequence (whole entry): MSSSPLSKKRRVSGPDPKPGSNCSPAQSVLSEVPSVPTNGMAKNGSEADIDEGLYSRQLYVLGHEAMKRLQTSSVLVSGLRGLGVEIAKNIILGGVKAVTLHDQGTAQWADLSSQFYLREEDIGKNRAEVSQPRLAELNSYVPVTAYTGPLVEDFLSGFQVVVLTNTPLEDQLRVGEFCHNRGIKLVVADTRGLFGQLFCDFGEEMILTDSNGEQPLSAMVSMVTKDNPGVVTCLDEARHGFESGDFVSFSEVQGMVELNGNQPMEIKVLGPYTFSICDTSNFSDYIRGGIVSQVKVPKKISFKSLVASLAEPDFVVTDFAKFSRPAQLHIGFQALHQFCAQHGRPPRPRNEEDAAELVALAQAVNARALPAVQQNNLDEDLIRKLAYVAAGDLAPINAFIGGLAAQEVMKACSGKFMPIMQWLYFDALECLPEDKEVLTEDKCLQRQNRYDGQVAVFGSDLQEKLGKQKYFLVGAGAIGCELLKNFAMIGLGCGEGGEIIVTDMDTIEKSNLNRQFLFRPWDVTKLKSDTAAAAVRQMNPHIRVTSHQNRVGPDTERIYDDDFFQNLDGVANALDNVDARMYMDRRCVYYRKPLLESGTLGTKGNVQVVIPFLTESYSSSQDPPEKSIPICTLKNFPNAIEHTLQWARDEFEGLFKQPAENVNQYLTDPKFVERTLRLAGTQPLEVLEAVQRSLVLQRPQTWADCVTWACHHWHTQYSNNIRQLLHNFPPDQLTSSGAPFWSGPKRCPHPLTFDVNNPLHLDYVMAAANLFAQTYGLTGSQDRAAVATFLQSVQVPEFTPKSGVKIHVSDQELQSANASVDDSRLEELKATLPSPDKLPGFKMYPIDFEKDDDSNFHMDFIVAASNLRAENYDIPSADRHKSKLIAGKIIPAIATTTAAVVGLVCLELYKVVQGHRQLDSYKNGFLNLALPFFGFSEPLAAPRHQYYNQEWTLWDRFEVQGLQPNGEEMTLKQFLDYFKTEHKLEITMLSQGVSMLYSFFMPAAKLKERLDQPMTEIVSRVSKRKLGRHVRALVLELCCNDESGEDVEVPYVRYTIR
Procedure, shortened: (§1)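 Silver-stained bands from cells irradiated before lysis were excised, destained, reduced with 10 mM DTT, alkylated with 50 mM iodoacetamide and digested with trypsin overnight. Peptides were extracted in 1% TFA/50% acetonitrile. Nano-C18 LC used a 2–50% acetonitrile gradient with 0.1% formic acid over 50 min at 260 nL/min, followed by MS/MS identification.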

[2] = target: Heat shock protein HSP 90-alpha (Homo sapiens) (UniProt P07900); experiment: Binding affinity to HSP90AA1 in human Jurkat cells at 150 uM followed by UV irradiation for 30 mins with Wood's glass filtered medium pressure mercury arc light prior to cell lysis measured after denaturing wash by LC-MS/MS based pull down assay; procedure, shortened: as §1
[3] = target: Heat shock protein HSP 90-alpha (Homo sapiens) (UniProt P07900); experiment: Binding affinity to HSP90AA1 in human Jurkat cells at 150 uM followed by UV irradiation for 30 mins with Wood's glass filtered medium pressure mercury arc light prior to cell lysis measured after denaturing wash by SDS-PAGE based pull down assay
Procedure, shortened: (§2)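 Jurkat cells were grown in RPMI with 10% FBS (about 15×10^6 cells) and treated 2 h with 150 μM BioQ in 3% aqueous DMSO. They were heat-shocked at 43 °C for 30 min, recovered 1 h at 37 °C, and UV-irradiated (320–400 nm, peak 365 nm, 30 min, 4 °C) before or after sonication lysis. Streptavidin-agarose capture ran 1 h. Beads were washed ≥3× with lysis buffer or 2% SDS Tris pH 7.4, boiled, run on 12% SDS-PAGE and silver-stained.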

[4] = target: Eukaryotic translation initiation factor 3 subunit F (Homo sapiens) (UniProt O00303); experiment: Binding affinity to EIF3F in human Jurkat cells at 150 uM followed by UV irradiation for 30 mins with Wood's glass filtered medium pressure mercury arc light prior to cell lysis measured after denaturing wash by LC-MS/MS based pull down assay; procedure, shortened: as §1
Chain of Eukaryotic translation initiation factor 3 subunit F (Homo sapiens) (O00303 whole entry): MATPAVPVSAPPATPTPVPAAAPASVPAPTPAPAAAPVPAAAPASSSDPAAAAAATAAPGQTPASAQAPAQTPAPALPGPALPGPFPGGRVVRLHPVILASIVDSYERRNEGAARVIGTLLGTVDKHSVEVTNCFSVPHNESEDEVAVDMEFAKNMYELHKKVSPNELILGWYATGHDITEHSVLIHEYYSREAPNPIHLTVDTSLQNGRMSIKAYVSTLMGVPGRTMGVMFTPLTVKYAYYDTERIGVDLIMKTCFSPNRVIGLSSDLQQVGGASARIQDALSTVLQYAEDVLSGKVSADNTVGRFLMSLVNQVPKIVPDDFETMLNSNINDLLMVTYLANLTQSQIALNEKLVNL

[5] = target: ATP synthase F(1) complex subunit alpha, mitochondrial (Homo sapiens) (UniProt P25705); experiment: Binding affinity to ATP5A1 in human Jurkat cells at 150 uM followed by UV irradiation for 30 mins with Wood's glass filtered medium pressure mercury arc light prior to cell lysis measured after denaturing wash by SDS-PAGE based pull down assay; procedure, shortened: as §2
Chain of ATP synthase F(1) complex subunit alpha, mitochondrial (Homo sapiens) (P25705 whole entry, one chain of several): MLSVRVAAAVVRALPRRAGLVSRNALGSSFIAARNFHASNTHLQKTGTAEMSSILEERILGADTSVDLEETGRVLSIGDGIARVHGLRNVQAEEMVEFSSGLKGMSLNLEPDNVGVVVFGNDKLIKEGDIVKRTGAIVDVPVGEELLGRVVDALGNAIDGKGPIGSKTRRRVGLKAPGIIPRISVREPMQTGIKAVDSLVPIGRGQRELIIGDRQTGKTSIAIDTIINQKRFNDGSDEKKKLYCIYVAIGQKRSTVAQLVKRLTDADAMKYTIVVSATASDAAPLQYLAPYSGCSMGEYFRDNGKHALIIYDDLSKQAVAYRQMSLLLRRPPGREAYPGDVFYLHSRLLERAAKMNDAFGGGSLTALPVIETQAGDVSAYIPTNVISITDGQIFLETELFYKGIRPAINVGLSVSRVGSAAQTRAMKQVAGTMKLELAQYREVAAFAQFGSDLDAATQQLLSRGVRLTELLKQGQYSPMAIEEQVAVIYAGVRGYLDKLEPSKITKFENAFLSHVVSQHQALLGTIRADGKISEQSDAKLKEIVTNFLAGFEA

[6] = target: Calcium/calmodulin-dependent protein kinase type II subunit beta (Homo sapiens, UniProt Q13554); experiment: Inhibition of CAMK2 using autocamtide-2 as substrate after 30 mins by PKLight assay
Chain of Calcium/calmodulin-dependent protein kinase type II subunit beta (Q13554 whole entry): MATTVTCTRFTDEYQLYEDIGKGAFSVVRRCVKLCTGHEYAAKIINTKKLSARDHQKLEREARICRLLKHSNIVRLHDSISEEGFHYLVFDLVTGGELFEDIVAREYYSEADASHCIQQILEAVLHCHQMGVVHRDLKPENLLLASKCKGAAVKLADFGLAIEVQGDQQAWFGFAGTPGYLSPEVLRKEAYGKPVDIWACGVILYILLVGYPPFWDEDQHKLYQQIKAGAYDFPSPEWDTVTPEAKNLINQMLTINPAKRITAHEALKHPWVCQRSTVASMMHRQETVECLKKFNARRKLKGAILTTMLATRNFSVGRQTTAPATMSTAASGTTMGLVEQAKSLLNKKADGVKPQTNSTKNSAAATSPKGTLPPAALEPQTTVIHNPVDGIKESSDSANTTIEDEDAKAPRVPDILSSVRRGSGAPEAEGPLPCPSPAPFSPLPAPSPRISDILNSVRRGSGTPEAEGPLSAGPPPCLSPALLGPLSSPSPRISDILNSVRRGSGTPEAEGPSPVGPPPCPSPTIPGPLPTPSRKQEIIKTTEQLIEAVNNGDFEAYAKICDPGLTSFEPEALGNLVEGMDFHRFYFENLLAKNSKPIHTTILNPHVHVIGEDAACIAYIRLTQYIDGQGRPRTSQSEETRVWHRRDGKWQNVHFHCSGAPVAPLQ

[7] = target: Heat shock-related 70 kDa protein 2 (Homo sapiens) (UniProt P54652); experiment: Binding affinity to HSPA2 in human Jurkat cells at 150 uM followed by UV irradiation for 30 mins with Wood's glass filtered medium pressure mercury arc light after cell lysis measured after denaturing wash by SDS-PAGE based pull down assay; procedure, shortened: as §2
Chain of Heat shock-related 70 kDa protein 2 (Homo sapiens) (P54652 whole entry): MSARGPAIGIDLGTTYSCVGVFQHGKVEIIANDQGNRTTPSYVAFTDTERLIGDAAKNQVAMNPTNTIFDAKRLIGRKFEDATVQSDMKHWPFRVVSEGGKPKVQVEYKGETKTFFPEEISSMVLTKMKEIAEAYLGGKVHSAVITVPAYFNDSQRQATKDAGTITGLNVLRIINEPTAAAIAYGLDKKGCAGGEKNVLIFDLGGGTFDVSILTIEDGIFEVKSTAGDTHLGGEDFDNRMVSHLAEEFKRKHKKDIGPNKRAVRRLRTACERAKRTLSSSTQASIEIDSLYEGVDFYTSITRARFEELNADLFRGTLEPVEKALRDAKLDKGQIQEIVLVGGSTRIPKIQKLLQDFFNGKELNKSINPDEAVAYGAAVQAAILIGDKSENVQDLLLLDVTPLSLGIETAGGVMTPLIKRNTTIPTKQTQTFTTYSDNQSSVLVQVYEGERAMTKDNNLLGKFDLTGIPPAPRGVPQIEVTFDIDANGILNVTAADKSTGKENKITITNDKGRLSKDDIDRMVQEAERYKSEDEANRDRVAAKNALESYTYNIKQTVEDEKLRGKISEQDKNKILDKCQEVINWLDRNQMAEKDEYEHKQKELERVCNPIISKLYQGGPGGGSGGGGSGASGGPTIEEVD

Casein kinase II = Casein kinase II (Homo sapiens, UniProt P19784+P67870+P68400); experiment: Inhibition of CK2 using RRRADDSDDDDD as substrate after 30 mins by PKLight assay; type: protein-complex assay
Chain of Casein kinase II (P67870 whole entry): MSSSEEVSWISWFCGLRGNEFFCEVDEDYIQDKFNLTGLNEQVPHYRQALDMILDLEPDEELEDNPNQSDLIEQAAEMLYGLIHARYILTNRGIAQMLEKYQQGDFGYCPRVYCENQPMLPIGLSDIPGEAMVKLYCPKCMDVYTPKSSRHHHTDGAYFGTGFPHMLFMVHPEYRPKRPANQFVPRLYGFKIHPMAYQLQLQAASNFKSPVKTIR
Chain of Casein kinase II (P68400 whole entry): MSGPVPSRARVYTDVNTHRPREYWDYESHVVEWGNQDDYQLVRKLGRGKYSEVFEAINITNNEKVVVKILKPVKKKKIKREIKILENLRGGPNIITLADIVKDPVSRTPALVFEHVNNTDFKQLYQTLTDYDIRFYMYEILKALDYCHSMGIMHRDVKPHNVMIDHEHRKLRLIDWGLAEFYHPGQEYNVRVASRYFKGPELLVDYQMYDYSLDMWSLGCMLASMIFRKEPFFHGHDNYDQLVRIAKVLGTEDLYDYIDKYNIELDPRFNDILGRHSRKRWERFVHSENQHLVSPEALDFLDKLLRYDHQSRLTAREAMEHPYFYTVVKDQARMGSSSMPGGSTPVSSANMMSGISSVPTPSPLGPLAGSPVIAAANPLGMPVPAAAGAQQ
Chain of Casein kinase II (P19784 whole entry): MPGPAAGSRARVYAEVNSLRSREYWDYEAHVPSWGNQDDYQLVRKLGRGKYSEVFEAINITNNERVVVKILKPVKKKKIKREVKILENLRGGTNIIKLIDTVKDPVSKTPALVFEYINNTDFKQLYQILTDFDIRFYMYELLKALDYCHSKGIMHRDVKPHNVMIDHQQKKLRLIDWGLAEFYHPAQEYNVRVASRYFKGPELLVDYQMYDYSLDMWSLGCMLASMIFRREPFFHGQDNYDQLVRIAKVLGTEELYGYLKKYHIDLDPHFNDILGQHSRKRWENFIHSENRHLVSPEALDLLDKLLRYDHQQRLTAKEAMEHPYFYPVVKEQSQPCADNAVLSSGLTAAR

[8] = target: ATP synthase F(1) complex subunit alpha, mitochondrial (Homo sapiens) (UniProt P25705); experiment: Binding affinity to ATP5A1 in human Jurkat cells at 150 uM followed by UV irradiation for 30 mins with Wood's glass filtered medium pressure mercury arc light after cell lysis measured after denaturing wash by SDS-PAGE based pull down assay; procedure, shortened: as §2
[9] = target: RuvB-like 2 (Homo sapiens) (UniProt Q9Y230); experiment: Binding affinity to RUVBL2 in human Jurkat cells at 150 uM followed by UV irradiation for 30 mins with Wood's glass filtered medium pressure mercury arc light prior to cell lysis measured after denaturing wash by LC-MS/MS based pull down assay; procedure, shortened: as §1
Chain of RuvB-like 2 (Homo sapiens) (Q9Y230 whole entry): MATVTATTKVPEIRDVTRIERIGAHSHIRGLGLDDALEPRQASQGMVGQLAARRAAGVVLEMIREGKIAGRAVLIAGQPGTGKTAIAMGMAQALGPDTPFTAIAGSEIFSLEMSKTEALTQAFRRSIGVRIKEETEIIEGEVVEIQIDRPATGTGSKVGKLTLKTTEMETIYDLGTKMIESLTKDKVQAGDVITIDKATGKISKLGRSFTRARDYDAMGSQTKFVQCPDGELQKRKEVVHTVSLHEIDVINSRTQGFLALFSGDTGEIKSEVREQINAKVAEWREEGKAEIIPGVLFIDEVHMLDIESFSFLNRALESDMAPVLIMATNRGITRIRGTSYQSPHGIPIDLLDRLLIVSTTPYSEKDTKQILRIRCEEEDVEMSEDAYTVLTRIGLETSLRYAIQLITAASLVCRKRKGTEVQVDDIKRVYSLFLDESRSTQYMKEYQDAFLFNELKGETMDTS

[10] = target: Heat shock-related 70 kDa protein 2 (Homo sapiens) (UniProt P54652); experiment: Binding affinity to HSPA2 in human Jurkat cells at 150 uM followed by UV irradiation for 30 mins with Wood's glass filtered medium pressure mercury arc light prior to cell lysis measured after denaturing wash by SDS-PAGE based pull down assay; procedure, shortened: as §2

Activity [1]: Active
Activity [2]: Active
Activity [3]: Active
Activity [4]: Active
Activity [5]: Active
IC50 [6]: 25.9 µM
Activity [7]: Active
IC50 (Casein kinase II): 3.2 µM
Activity [8]: Active
Activity [9]: Active
Activity [10]: Active
Compound: O=C(CCCC[C@@H]1SC[C@@H]2NC(=O)N[C@@H]21)NCCOCCOCCNC(=O)COc1cc(O)c2c(=O)c(O)c(-c3ccc(O)c(O)c3)oc2c1
